Results from ChEMBL document CHEMBL4732199, “Potent and orally bioavailable CDK8 inhibitors: Design, synthesis, structure-activity relationship analysis and biological evaluation” (Eur J Med Chem, 2021).

How the values were obtained:
[1] = target: CDK8/Cyclin C (Homo sapiens, UniProt P49336); experiment: Inhibition of CDK8/cyclin C (unknown origin) using RBER-IRStide as substrate incubated for 60 mins in presence of [gamma33P]ATP by scintillation counting method; assay type: protein-complex assay
CDK8/Cyclin C, sequence (P49336 whole entry): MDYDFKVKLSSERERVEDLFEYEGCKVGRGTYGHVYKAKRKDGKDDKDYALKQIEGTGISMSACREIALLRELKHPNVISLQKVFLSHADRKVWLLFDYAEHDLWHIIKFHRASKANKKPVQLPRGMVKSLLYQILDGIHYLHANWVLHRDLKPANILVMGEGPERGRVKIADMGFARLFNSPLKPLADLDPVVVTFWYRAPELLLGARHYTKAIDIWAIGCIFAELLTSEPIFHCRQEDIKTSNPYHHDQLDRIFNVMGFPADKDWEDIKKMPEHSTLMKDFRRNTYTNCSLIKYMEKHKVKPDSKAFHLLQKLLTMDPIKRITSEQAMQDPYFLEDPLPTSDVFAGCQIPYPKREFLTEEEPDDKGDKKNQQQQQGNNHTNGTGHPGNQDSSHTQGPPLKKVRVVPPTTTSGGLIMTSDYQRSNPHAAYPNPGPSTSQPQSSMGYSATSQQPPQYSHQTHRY
CDK8/Cyclin C, sequence (P24863 whole entry, further chain): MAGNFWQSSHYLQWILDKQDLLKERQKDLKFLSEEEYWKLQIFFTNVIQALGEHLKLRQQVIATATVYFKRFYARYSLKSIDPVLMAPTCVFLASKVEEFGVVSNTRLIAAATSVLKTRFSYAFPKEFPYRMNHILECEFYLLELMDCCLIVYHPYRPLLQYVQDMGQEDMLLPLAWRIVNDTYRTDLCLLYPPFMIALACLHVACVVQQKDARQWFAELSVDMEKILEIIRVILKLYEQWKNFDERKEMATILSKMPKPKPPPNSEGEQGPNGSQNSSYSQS

[2] = system: MV4-11; experiment: Growth inhibition of human MV4-11 cells after 72 hrs by resazurin staining based assay; assay type: functional
Outline: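 MV4-11 leukaemia cells grown in medium with 10% FBS at 37 °C, 5% CO2. Growth was read by a 72-h resazurin viability assay. GI50 was obtained by nonlinear regression and reported as mean ± standard deviation of at least two replicates.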

| SMILES | Ki [1] [µM] | GI50 [2] [µM] |
| --- | --- | --- |
| Cn1cc(-c2ccc(-c3cncc(Cl)c3-n3ccc(C(N)=O)c3)cc2)cn1 | 1.09 | 9.58 |
| O=C1NCCC12CCN(c1c(Cl)cncc1-c1cn(Cc3ccccc3)c3ncccc13)CC2 | 0.058 | 30.6 |
| O=C1NCCC12CCN(c1c(Cl)cncc1-c1cncc3ccccc13)CC2 | 0.066 | 7.55 |
| CNC(=O)c1ccn(-c2c(Cl)cncc2-c2ccc(-c3cnn(C)c3)cc2)c1 | 2.03 | 35 |
| COc1ccc(-c2cncc(Cl)c2N2CCC3(CCNC3=O)CC2)c2ccccc12 | 0.026 | 33.2 |
| O=C1NCCC12CCN(c1c(Cl)cncc1-c1cnn(-c3ccccc3)c1)CC2 | 0.042 | 0.84 |
| O=C1NCCC12CCN(c1c(Cl)cncc1-c1cnn(Cc3ccccc3)c1)CC2 | 0.346 | 5.34 |
| O=C1NCCC12CCN(c1c(Cl)cncc1-c1c[nH]c3ccccc13)CC2 | 0.056 | 8.77 |
| O=C1NCCC12CCN(c1c(Cl)cncc1-c1cccc3[nH]ccc13)CC2 | 0.019 | 1.91 |
| Cn1cc(-c2ccc(-c3cncc(Cl)c3-n3ccc(C(=O)O)c3)cc2)cn1 | 4.19 | 87.1 |
| Cn1c(-c2cncc(Cl)c2N2CCC3(CCNC3=O)CC2)cc2ccccc21 | 0.079 | 10.1 |

Second part, the compound after the results:

| Ki [1] [µM] | GI50 [2] [µM] | SMILES |
| --- | --- | --- |
| 0.016 | 0.82 | O=C1NCCC12CCN(c1c(Cl)cncc1-c1cccc3ccccc13)CC2 |
| 0.114 | 9.15 | O=C1NCCC12CCN(c1c(Cl)cncc1-c1cccc3cccnc13)CC2 |
| 0.022 | 3.65 | O=C1NCCC12CCN(c1c(Cl)cncc1-c1cccc3ncccc13)CC2 |
| 0.138 | 53.5 | O=C1NCCC12CCN(c1c(Cl)cncc1-c1ccnc3ccccc13)CC2 |
| 0.05 | 7.82 | O=C1NCCC12CCN(c1c(Cl)cncc1-c1c[nH]c3ncccc13)CC2 |
